Measurements reported in ChEMBL document CHEMBL3994579, “Synthesis and antibacterial activity of novel 3-O-descladinosylazithromycin derivatives” (2017).
Values after ≈ are worked out from the molar mass of the structure shown.

How the values were obtained:
Assay type in all cases: functional
[1] = tested on: Pseudomonas aeruginosa; experiment: Antibacterial activity against penicillin-susceptible Pseudomonas aeruginosa ATCC 27853 by broth microdilution method
Summary of the method: (§1)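 MICs were determined in vitro by broth microdilution following the NCCL-recommended method. Azithromycin and clarithromycin were run alongside as reference antibiotics on the same strain panel.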

[2] = tested on: Bacillus subtilis; experiment: Antibacterial activity against erythromycin/penicillin-susceptible Bacillus subtilis ATCC 9372 by broth microdilution method; summary of the method: as §1
[3] = tested on: Streptococcus pneumoniae; experiment: Antibacterial activity against erythromycin-resistant Streptococcus pneumoniae A22072 expressing mefA gene by broth microdilution method
Summary of the method: (§2)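 Broth microdilution per NCCL recommendation, read as minimal inhibitory concentration, run alongside azithromycin and clarithromycin references. Strains: S. pneumoniae B1 (erythromycin-resistant, ermB), A22072 (erythromycin-resistant, mefA), AB11 (erythromycin-resistant, erm and mef); S. aureus ATCC29213 ([…]); S. epidermidis clinical isolate (penicillin-resistant, not characterized).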

[4] = tested on: Escherichia coli; experiment: Antibacterial activity against penicillin-susceptible Escherichia coli ATCC 25922 by broth microdilution method; summary of the method: as §1
[5] = tested on: Staphylococcus epidermidis; experiment: Antibacterial activity against penicillin-resistant Staphylococcus epidermidis clinical isolate by broth microdilution method; summary of the method: as §2
[6] = tested on: Staphylococcus aureus; experiment: Antibacterial activity against erythromycin-susceptible Staphylococcus aureus ATCC 25923 by broth microdilution method; summary of the method: as §1
[7] = tested on: Streptococcus pyogenes; experiment: Antibacterial activity against erythromycin-susceptible Streptococcus pyogenes clinical isolate by broth microdilution method; summary of the method: as §1
[8] = tested on: Streptococcus pneumoniae; experiment: Antibacterial activity against erythromycin-resistant Streptococcus pneumoniae AB11 expressing ermB/mefA genes by broth microdilution method; summary of the method: as §2
[9] = tested on: Streptococcus pneumoniae; experiment: Antibacterial activity against erythromycin-resistant Streptococcus pneumoniae B1 expressing ermB gene by broth microdilution method; summary of the method: as §2
[10] = tested on: Staphylococcus aureus; experiment: Antibacterial activity against […] Staphylococcus aureus ATCC 29213 by broth microdilution method; summary of the method: as §2
[11] = tested on: Streptococcus pyogenes; experiment: Antibacterial activity against erythromycin-resistant Streptococcus pyogenes R1 clinical isolate by broth microdilution method

CC[C@H]1OC(=O)[C@H](C)[C@@H](O)[C@H](C)[C@@H](O[C@@H]2O[C@H](C)C[C@H](N(C)C)[C@H]2OC(=O)Nc2cccc(F)c2)[C@](C)(O)C[C@@H](C)CN(C)[C@H](C)[C@H]2OC(=O)O[C@@]21C
MIC [1]: 128 µg/mL (≈ 170 µM) | MIC [2]: 128 µg/mL (≈ 170 µM) | MIC [3]: 8 µg/mL (≈ 10.6 µM) | MIC [4]: 128 µg/mL (≈ 170 µM) | MIC [5]: 64 µg/mL (≈ 84.9 µM) | MIC [6]: 32 µg/mL (≈ 42.4 µM) | MIC [7]: 1 µg/mL (≈ 1.33 µM) | MIC [8]: 16 µg/mL (≈ 21.2 µM) | MIC [9]: 256 µg/mL (≈ 340 µM) | MIC [10]: 128 µg/mL (≈ 170 µM) | MIC [11]: 128 µg/mL (≈ 170 µM)

CC[C@H]1OC(=O)[C@H](C)[C@@H](OC(=O)Nc2cccc(F)c2)[C@H](C)[C@@H](O[C@@H]2O[C@H](C)C[C@H](N(C)C)[C@H]2O)[C@](C)(O)C[C@@H](C)CN(C)[C@H](C)[C@H]2OC(=O)O[C@@]21C
MIC [1]: 128 µg/mL (≈ 170 µM) | MIC [2]: 128 µg/mL (≈ 170 µM) | MIC [3]: 16 µg/mL (≈ 21.2 µM) | MIC [4]: 128 µg/mL (≈ 170 µM) | MIC [5]: 64 µg/mL (≈ 84.9 µM) | MIC [6]: 32 µg/mL (≈ 42.4 µM) | MIC [7]: 2 µg/mL (≈ 2.65 µM) | MIC [8]: 32 µg/mL (≈ 42.4 µM) | MIC [9]: 64 µg/mL (≈ 84.9 µM) | MIC [10]: 128 µg/mL (≈ 170 µM) | MIC [11]: 128 µg/mL (≈ 170 µM)

CCCCCNC(=O)O[C@H]1[C@H](C)[C@@H](O[C@@H]2O[C@H](C)C[C@H](N(C)C)[C@H]2OC(C)=O)[C@](C)(O)C[C@@H](C)CN(C)[C@H](C)[C@H]2OC(=O)O[C@]2(C)[C@@H](CC)OC(=O)[C@@H]1C
MIC [1]: 128 µg/mL (≈ 166 µM) | MIC [2]: 32 µg/mL (≈ 41.5 µM) | MIC [3]: 32 µg/mL (≈ 41.5 µM) | MIC [4]: 128 µg/mL (≈ 166 µM) | MIC [5]: 32 µg/mL (≈ 41.5 µM) | MIC [6]: 32 µg/mL (≈ 41.5 µM) | MIC [7]: 4 µg/mL (≈ 5.18 µM) | MIC [8]: 128 µg/mL (≈ 166 µM) | MIC [9]: 64 µg/mL (≈ 82.9 µM) | MIC [10]: 64 µg/mL (≈ 82.9 µM) | MIC [11]: 128 µg/mL (≈ 166 µM)

CC[C@H]1OC(=O)[C@H](C)[C@@H](OC(=O)Nc2ccccc2F)[C@H](C)[C@@H](O[C@@H]2O[C@H](C)C[C@H](N(C)C)[C@H]2OC(C)=O)[C@](C)(O)C[C@@H](C)CN(C)[C@H](C)[C@H]2OC(=O)O[C@@]21C
MIC [1]: 128 µg/mL (≈ 161 µM) | MIC [2]: 32 µg/mL (≈ 40.2 µM) | MIC [3]: 8 µg/mL (≈ 10.1 µM) | MIC [4]: 64 µg/mL (≈ 80.4 µM) | MIC [5]: 64 µg/mL (≈ 80.4 µM) | MIC [6]: 32 µg/mL (≈ 40.2 µM) | MIC [7]: 4 µg/mL (≈ 5.03 µM) | MIC [8]: 32 µg/mL (≈ 40.2 µM) | MIC [9]: 128 µg/mL (≈ 161 µM) | MIC [10]: 64 µg/mL (≈ 80.4 µM) | MIC [11]: 128 µg/mL (≈ 161 µM)

CC[C@H]1OC(=O)[C@H](C)[C@@H](OC(=O)Nc2cccc(C(F)(F)F)c2)[C@H](C)[C@@H](O[C@@H]2O[C@H](C)C[C@H](N(C)C)[C@H]2O)[C@](C)(O)C[C@@H](C)CN(C)[C@H](C)[C@H]2OC(=O)O[C@@]21C
MIC [1]: 128 µg/mL (≈ 159 µM) | MIC [2]: 64 µg/mL (≈ 79.6 µM) | MIC [3]: 8 µg/mL (≈ 9.95 µM) | MIC [4]: 128 µg/mL (≈ 159 µM) | MIC [5]: 0.5 µg/mL (≈ 0.622 µM) | MIC [6]: 16 µg/mL (≈ 19.9 µM) | MIC [7]: 1 µg/mL (≈ 1.24 µM) | MIC [8]: 8 µg/mL (≈ 9.95 µM) | MIC [9]: 32 µg/mL (≈ 39.8 µM) | MIC [10]: 128 µg/mL (≈ 159 µM) | MIC [11]: 64 µg/mL (≈ 79.6 µM)

CC[C@H]1OC(=O)[C@H](C)[C@@H](OC(=O)Nc2ccccc2)[C@H](C)[C@@H](O[C@@H]2O[C@H](C)C[C@H](N(C)C)[C@H]2O)[C@](C)(O)C[C@@H](C)CN(C)[C@H](C)[C@@H](OC(=O)NCc2ccccc2)[C@]1(C)O
MIC [1]: 64 µg/mL (≈ 75.9 µM) | MIC [2]: 8 µg/mL (≈ 9.49 µM) | MIC [3]: 16 µg/mL (≈ 19 µM) | MIC [4]: 64 µg/mL (≈ 75.9 µM) | MIC [5]: 32 µg/mL (≈ 38 µM) | MIC [6]: 32 µg/mL (≈ 38 µM) | MIC [7]: 2 µg/mL (≈ 2.37 µM) | MIC [8]: 2 µg/mL (≈ 2.37 µM) | MIC [9]: 128 µg/mL (≈ 152 µM) | MIC [10]: 128 µg/mL (≈ 152 µM) | MIC [11]: 64 µg/mL (≈ 75.9 µM)

CC[C@H]1OC(=O)[C@H](C)[C@@H](O)[C@H](C)[C@@H](O[C@@H]2O[C@H](C)C[C@H](N(C)C)[C@H]2OC(=O)n2ccnc2)[C@](C)(O)C[C@@H](C)CN(C)[C@H](C)[C@H]2OC(=O)O[C@@]21C
MIC [1]: 64 µg/mL (≈ 90 µM) | MIC [2]: 128 µg/mL (≈ 180 µM) | MIC [3]: 128 µg/mL (≈ 180 µM) | MIC [4]: 64 µg/mL (≈ 90 µM) | MIC [5]: 32 µg/mL (≈ 45 µM) | MIC [6]: 64 µg/mL (≈ 90 µM) | MIC [7]: 8 µg/mL (≈ 11.3 µM) | MIC [8]: 32 µg/mL (≈ 45 µM) | MIC [9]: 256 µg/mL (≈ 360 µM) | MIC [10]: 128 µg/mL (≈ 180 µM) | MIC [11]: 256 µg/mL (≈ 360 µM)

CC[C@H]1OC(=O)[C@H](C)[C@@H](OC(=O)Nc2ccccc2Cl)[C@H](C)[C@@H](O[C@@H]2O[C@H](C)C[C@H](N(C)C)[C@H]2O)[C@](C)(O)C[C@@H](C)CN(C)[C@H](C)[C@H]2OC(=O)O[C@@]21C
MIC [1]: 128 µg/mL (≈ 166 µM) | MIC [2]: 8 µg/mL (≈ 10.4 µM) | MIC [3]: 1 µg/mL (≈ 1.3 µM) | MIC [4]: 128 µg/mL (≈ 166 µM) | MIC [5]: 64 µg/mL (≈ 83.1 µM) | MIC [6]: 8 µg/mL (≈ 10.4 µM) | MIC [7]: 0.125 µg/mL (≈ 0.162 µM) | MIC [8]: 4 µg/mL (≈ 5.19 µM) | MIC [9]: 64 µg/mL (≈ 83.1 µM) | MIC [10]: 64 µg/mL (≈ 83.1 µM) | MIC [11]: 128 µg/mL (≈ 166 µM)

CC[C@H]1OC(=O)[C@H](C)[C@@H](OC(=O)N(C)c2ccccc2)[C@H](C)[C@@H](O[C@@H]2O[C@H](C)C[C@H](N(C)C)[C@H]2OC(C)=O)[C@](C)(O)C[C@@H](C)CN(C)[C@H](C)[C@H]2OC(=O)O[C@@]21C
MIC [5]: 128 µg/mL (≈ 162 µM)
